Screens as filed in PubChem.
A selection: hits, their analogues and other compounds. The true share with any hit is near 3.9%.
TAAR1 antagonist = human TAAR1 antagonism | Q96RJ0 | CHO RD-HGA16 TAAR1, Fluo-8 calcium fluorescence, antagonist | inhibition, % at 3 µM | hit rate 1.5% among 360,000;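 active means inhibition above a per-plate cutoff, the mean inhibition of test compounds on that plate plus 3 SD, cut at about 49% in these data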
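Test system: RD-HGA16 CHO cells with stable hTAAR1 and Gα16 / Probe or stimulus: EC80 β-phenethylamine stimulus / Times: seeding 17-24 h prior, 75-min 37 °C, 30-min RT dye loading / Detection: Fluo-8 calcium-sensitive fluorescence / Read-out basis: % inhibition scaled between DMSO and EC80 PEA controls / Repeats: singlicate, one well per test compound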
TAAR1 agonist = agonists of human TAAR1 | Q96RJ0 | CHO RD-HGA16 TAAR1, Fluo-8 calcium fluorescence; vehicle wells 0%, saturating PEA agonist 100% | activation, % at 3 µM | hit rate 0.99% among 360,000;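 active means activation above the mean activation of all test compounds in the run plus 3 SD, cut at about 38% in these data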
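Benchmarks: low control DMSO, high control PEA (EC100); System: CHO RD-HGA16 cells carrying human TAAR1 plus Gα16; Detection: Fluo-8 fluorescence, 5 s baseline then 140 s kinetic read; Schedule: 17-24 h plating, Fluo-8 75 min 37 °C, 30 min RT; Read-out basis: % activation from peak over basal fluorescence ratio, DMSO-to-PEA scaled.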
HTR2A ag = mouse HTR2A agonism via beta-arrestin recruitment | P35363 | CHO-K1 mHTR2A beta-arrestin complementation, luminescence; percent of 30 µM serotonin response | activation, % at 7.6 µM | hit rate 0.66% among 360,000;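 active means activation above a run cutoff, the mean activation of all tested compounds plus 3 SD, cut at about 14% in these data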
Target sequence (P35363 whole entry, looked up): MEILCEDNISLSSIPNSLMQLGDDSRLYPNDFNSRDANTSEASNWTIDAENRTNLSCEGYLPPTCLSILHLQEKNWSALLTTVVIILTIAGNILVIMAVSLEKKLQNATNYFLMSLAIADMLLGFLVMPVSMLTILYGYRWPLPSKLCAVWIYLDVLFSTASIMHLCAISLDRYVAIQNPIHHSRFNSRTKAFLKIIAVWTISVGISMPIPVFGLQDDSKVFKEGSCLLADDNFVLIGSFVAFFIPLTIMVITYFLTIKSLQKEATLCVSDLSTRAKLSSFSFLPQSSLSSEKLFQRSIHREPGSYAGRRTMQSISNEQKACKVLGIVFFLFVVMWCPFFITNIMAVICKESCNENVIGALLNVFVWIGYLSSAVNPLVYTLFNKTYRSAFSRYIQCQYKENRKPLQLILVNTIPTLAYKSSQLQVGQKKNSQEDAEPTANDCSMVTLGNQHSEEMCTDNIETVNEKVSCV
CHRM1 agonist = activates human CHRM1 receptor; CHO-K1 hM1, Fluo-8 calcium fluorescence, agonist mode; 0% DMSO, 100% acetylcholine EC100; AID 588814; activation, % at 3 µM; hit rate 0.33% among 360,000;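 active means activation above the run's mean compound activation plus 3 SD, cut at about 16% in these data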;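 further: peak over basal fluorescence ratio within a 140 s kinetic read after compound addition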
M1 antag = antagonists of human M1 muscarinic receptor; P11229; CHO-K1 hM1, Fluo-8 calcium fluorescence, ACh EC80 antagonist; inhibition, % at 3 µM; hit rate 1.3% among 360,000; AID 588852;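 active means percent inhibition above its own plate's cutoff, namely the mean of that plate's compound wells plus 3 SD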;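 further: peak over basal fluorescence ratio during 140 s after agonist addition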
M1 PAM = positive allosteric modulators of human M1 muscarinic receptor. P11229. CHO-K1 hM1, Fluo-8 calcium fluorescence, ACh EC20; 0% = ACh EC20, 100% = maximal ACh. activation, % at 3 µM. hit rate 0.088% among 360,000. AID 588819; in the data active means activation above about 19%, passing the limit was not always enough
TAAR1 ag confirm = confirmation of human TAAR1 agonists; shares compounds with TAAR1 agonist; CHO RD-HGA16 TAAR1, Fluo-8 calcium fluorescence; scaled: DMSO 0%, maximal phenethylamine 100%; activation, % at 3 µM; hit rate 82% among 2,400; AID 651783;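 active means activation above a cutoff set at the run's mean compound activation plus 3 SD, cut at about 39% in these data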
Ga16 ag counter = nonselective agonist in parental cells, TAAR1 agonist counter-screen | activation, % at 3 µM | CHO-Ga16 parental, Fluo-8 calcium fluorescence; normalized to maximal ATP response, DMSO zero | hit rate 50% among 2,400 | shares compounds with TAAR1 agonist | AID 651787;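 active means activation above the run cutoff, the mean activation over all tested wells plus 3 SD, cut at about 12% in these data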
TAAR1 desens = human TAAR1 agonist that also desensitizes the receptor. shares compounds with TAAR1 agonist. CHO RD-HGA16 hTAAR1, Fluo-8 calcium, beta-PEA response inhibition. inhibition, % at 3 µM. hit rate 46% among 2,400. AID 651951;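 active means inhibition above the run cutoff, the mean inhibition of all test compounds plus 3 SD, cut at about 49% in these data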;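 further: beta-PEA stimulus applied at its EC80; loss of beta-PEA calcium signal after compound pretreatment read as receptor desensitization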
Ga16 antag count = counter-screen for TAAR1 agonists: nonselective Ga16 antagonists; AID 651952; CHO-Ga16 ATP-induced calcium, Fluo-8 fluorescence; hit rate 39% among 2,400; inhibition, % at 3 µM; shares compounds with TAAR1 agonist;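 active means inhibition above the plate's mean compound inhibition plus 3 SD, computed per plate, cut at about 22% in these data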
Numbers stand for hits; – = inactive; · = no result given.

SMILES	TAAR1 antagonist	TAAR1 agonist	HTR2A ag	CHRM1 agonist	M1 antag	M1 PAM	TAAR1 ag confirm	Ga16 ag counter	TAAR1 desens	Ga16 antag count
O=C(NCCCNC(=O)c1ccc(-c2cccc(Cl)c2)o1)c1cnccn1	–	–	–	–	–	–	·	·	·	·
Oc1ccc(CN2CCCCC2)c2cccnc12	–	–	–	–	–	–	·	·	·	·
Nc1nonc1-n1nnc(C(=O)N/N=C/c2ccc(F)cc2)c1-c1ccc2c(c1)OCO2	–	–	–	–	–	–	·	·	·	·
COc1cc(CNCCc2c[nH]c3ccccc23)ccc1OCc1ccc(F)cc1	50	60	–	–	–	–	54	30	52	49
COc1ccc(NC(=O)CNC(=O)c2nn(-c3ccc(OC)c(OC)c3)c(=O)c3ccccc23)c(OC)c1	–	–	–	–	–	–	·	·	·	·
CC(=O)c1c(NCCc2ccccc2)nc(=S)n(-c2ccccc2)c1C	–	49.7	–	–	–	–	70.6	18.1	–	–
CN(C)CCCN(C(=O)c1ccc(S(=O)(=O)N2CCc3ccccc3C2)cc1)c1nc2ccc(F)cc2s1	50	75	–	–	–	–	69	46	–	42
O=C(Nc1cccnc1)c1ccc(COc2cc(Cl)ccc2Cl)o1	–	–	–	–	–	–	·	·	·	·
CC/C(=N\NC(=O)c1ccncc1)C12CC3CC(CC(C3)C1)C2	–	–	–	–	–	–	·	·	·	·
CCOC(=O)C1CCN(Cc2ccc(OC)cc2OC)CC1	–	–	–	–	–	–	·	·	·	·
COc1cc(C(=O)Nc2cc(S(=O)(=O)N3CCOCC3)ccc2N2CCOCC2)cc(OC)c1C	–	–	–	–	–	–	·	·	·	·
Cc1cccc(OC(=O)Cn2c(C(F)(F)F)nc3ccccc32)c1	–	–	–	–	–	–	·	·	·	·
CC(C)C[C@H](NC(=O)c1ccco1)C(=O)N1CCC[C@H]1C(=O)NCc1ccccc1	–	–	·	·	·	·	·	·	·	·
CCOc1ccc(NS(=O)(=O)c2ccc(C(=O)NCC(c3ccco3)N(C)C)cc2)cc1 (configuration not stated)	–	89	–	–	–	–	80	50	–	39
COC(=O)c1ccc([N+](=O)[O-])cc1N1C(=O)C2C3CCC(C3)C2C1=O (configuration not stated)	–	–	–	–	–	–	·	·	·	·
Cn1c(=O)c2c(ncn2CC(=O)OCC(=O)Nc2cccc(Cl)c2)n(C)c1=O	–	–	–	–	–	–	·	·	·	·
O=C(NCCNC(=O)c1ccc(-c2cccc(Cl)c2)o1)c1cnccn1	–	–	–	–	–	–	·	·	·	·
CCN(Cc1nc2ccccc2c(=O)[nH]1)C(=O)c1ccc(C)c(NC(=O)c2ccco2)c1	–	–	–	–	–	–	·	·	·	·
NS(=O)(=O)c1ccc(CCNC(=O)C2CCC(CNS(=O)(=O)c3ccc(Br)s3)CC2)cc1 (configuration not stated)	72	53	–	–	–	–	41	–	59	–
O=C(NC(=S)Nn1cnc2c(cnn2-c2ccccc2)c1=O)c1ccc(Oc2ccccc2)cc1	–	–	–	–	–	–	·	·	·	·
COC(=O)[C@]12CCCCC=C1N(Cc1cccc3ccccc13)C(=O)[C@H](CC(=O)NCCc1ccccc1OC)C2	–	45.0	–	·	·	·	44.4	–	–	–
CC(/C=N/Nc1nc(C)cc(=O)[nH]1)=C\c1ccccc1	–	–	–	–	–	–	·	·	·	·
CCOC(=O)c1ccc(NC(=S)N2CCSC2c2ccc(OC)cc2)cc1 (configuration not stated)	72	93	–	–	–	–	83	37	67	44
COc1ccccc1/C=C1\SC(=S)N(CCC(=O)Nc2cccc(O)c2)C1=O	81	63	–	–	–	–	71	33	67	40
Cc1cccc(OC(C)C(=O)Nc2ccc3c(c2)OCCO3)c1 (configuration not stated)	–	–	–	–	–	–	·	·	·	·
SMILES	TAAR1 antagonist	TAAR1 agonist	HTR2A ag	CHRM1 agonist	M1 antag	M1 PAM	TAAR1 ag confirm	Ga16 ag counter	TAAR1 desens	Ga16 antag count
COC(=O)[C@]12C[C@H](CC(=O)NCCCCc3ccccc3)C(=O)N(CCC3=CCCCC3)C1=C[C@H](COCc1ccccc1)O[C@@H]2C	–	–	·	·	·	·	·	·	·	·
COC(=O)[C@]12CCCCC=C1N(Cc1ccccc1)C(=O)[C@H](CC(=O)NCCc1ccccc1OC)C2	56.9	70.1	–	·	·	·	91.4	–	76.6	–
Cc1ccc(C(C2=C(O)CC(C)(C)CC2=O)C2C(=O)CC(C)(C)CC2=O)s1 (configuration not stated)	–	–	–	–	–	–	·	·	·	·
O=C(NCc1ccc(Cl)cc1)c1ccc(Cn2cc(C(F)(F)F)ccc2=O)cc1	–	66	–	–	–	–	–	24	–	26
COc1cc(CNCCc2ccccc2F)ccc1OCc1ccc(Cl)nc1	–	73	–	–	–	–	77	–	57	–
CN1CCCCC(NC(=O)c2ccc(F)c(F)c2)C1=O (configuration not stated)	–	–	·	·	·	·	·	·	·	·
COc1ccc(C(=O)Nc2ccc(O)c3ccccc23)cc1OC	–	–	–	–	–	–	·	·	·	·
COC(=O)C1=C(C)N(Cc2cccc(C(F)(F)F)c2)C(=NCC2CC2)NC1c1cccc(Cl)c1 (configuration not stated)	76.8	71.7	·	·	·	·	61.3	34.9	65.8	55.1
Cc1nn(CC(=O)N2CCc3ccccc3C2)c(C)c1[N+](=O)[O-]	–	58	–	–	–	–	69	–	–	–
Cc1ccc(C(=O)N2CCN(c3ccccc3Cl)CC2)cc1[N+](=O)[O-]	–	–	–	–	–	–	·	·	·	·
CC(C)(C)CN1CCNC(=O)C1CC(=O)N1CCOc2ccccc2C1 (configuration not stated)	–	59	–	–	–	–	54	–	–	–
O=C(c1ccc(CSc2nc3ccncc3[nH]2)cc1)N1CCCCC1	–	–	–	–	–	–	·	·	·	·
